Experimental data gathered from unrelated publications.
Target: Serine/threonine-protein kinase haspin (HASPIN, Homo sapiens, UniProt Q8TF76)
Residues used in one study (Q8TF76 1-798): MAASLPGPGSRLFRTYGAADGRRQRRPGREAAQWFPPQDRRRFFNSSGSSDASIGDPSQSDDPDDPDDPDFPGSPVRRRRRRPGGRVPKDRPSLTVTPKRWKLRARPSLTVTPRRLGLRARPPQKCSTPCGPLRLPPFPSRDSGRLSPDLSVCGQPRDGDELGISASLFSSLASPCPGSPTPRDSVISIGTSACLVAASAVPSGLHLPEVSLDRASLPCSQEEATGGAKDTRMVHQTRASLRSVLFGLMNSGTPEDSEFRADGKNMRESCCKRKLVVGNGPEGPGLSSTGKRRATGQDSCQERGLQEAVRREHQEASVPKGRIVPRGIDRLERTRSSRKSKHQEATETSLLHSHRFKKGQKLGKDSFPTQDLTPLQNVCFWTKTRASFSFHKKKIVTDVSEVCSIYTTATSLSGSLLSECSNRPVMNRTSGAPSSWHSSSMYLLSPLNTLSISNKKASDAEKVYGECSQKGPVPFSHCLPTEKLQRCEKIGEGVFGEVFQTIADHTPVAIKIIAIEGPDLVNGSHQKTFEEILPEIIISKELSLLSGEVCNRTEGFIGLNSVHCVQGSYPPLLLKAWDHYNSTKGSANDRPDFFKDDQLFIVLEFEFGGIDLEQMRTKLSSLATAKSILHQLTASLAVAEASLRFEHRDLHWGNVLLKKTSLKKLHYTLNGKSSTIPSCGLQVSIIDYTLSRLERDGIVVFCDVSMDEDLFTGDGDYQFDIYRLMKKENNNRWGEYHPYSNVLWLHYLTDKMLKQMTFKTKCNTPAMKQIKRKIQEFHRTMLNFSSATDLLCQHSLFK

COc1cc2nccc(Oc3ccc(NC(=S)NC(=O)c4ccccc4C)cc3)c2cc1OC  remaining activity (enzyme activity; inhibitor; 0.5 µM): 95.9%
CC1=C(C#N)C(c2ccc3c(c2)c(NC(=O)c2ccccc2C)nn3C)C(C#N)=C(C)N1  remaining binding (cell-free assay; competition with immobilised ligand; 1 µM): 71%
CC(C)(O)[C@H]1CC[C@H](Nc2ccc3ncc(-c4cccc(C(F)(F)F)c4)n3n2)CC1  remaining activity (enzyme activity; inhibitor; 1 µM): 15.4%
Cc1ccc(C(=O)Nc2ccc(CN3CCN(C)CC3)c(C(F)(F)F)c2)cc1C#Cc1cnc2cccnn12  remaining activity (enzyme activity; 23.5 nM): 86%
COCCOc1nc(-c2ccc(Cl)nc2)nc2c1CN(C(=O)c1ncn3ccccc13)CC2  remaining binding (cell-free assay; competition with immobilised ligand; 0.1 µM): 100%
O=c1c2ccccc2[nH]c(=S)n1CCN1CCC(=C(c2ccc(F)cc2)c2ccc(F)cc2)CC1  remaining activity (enzyme activity; inhibitor; 0.5 µM): 95.4%
O=C(Nc1cnn(-c2csc(C(=O)NC3COC3)c2)c1)Nc1c(F)cccc1Cl  remaining activity (enzyme activity; inhibitor; 5 µM): 111%
O=C1NC(=O)c2cc(Nc3ccc(F)cc3)c(Nc3ccc(F)cc3)cc21  remaining signal (cell-free assay; 0.5 µM): 95.1%
CCCOc1ccc([C@H]2[C@H](C(=O)O)[C@@H](c3ccc4c(c3)OCO4)CN2CC(=O)Nc2c(CC)cccc2CC)cc1  remaining binding (cell-free assay; competition with immobilised ligand; 1 µM): 62%
CC(C)(C)c1nc2c(s1)c1nc(N)ncc1c1ccc(NS(=O)(=O)c3c(F)cccc3F)c(F)c12  remaining activity (enzyme activity; inhibitor; radiometric; 1 µM): 118%
O=C(O)c1ccc2c3c1cccc3c(=O)n1c3ccccc3nc21  remaining activity (enzyme activity; inhibitor; 0.5 µM): 90.9%
CNC(=O)c1cc(Oc2ccc(NC(=O)Nc3ccc(Cl)c(C(F)(F)F)c3)cc2)ccn1  inhibition (enzyme activity; inhibitor; 10 µM): 10%
O=C(Nc1ccc(Oc2ccc(F)cc2)cc1)N1CCc2ncccc2[C@H]1c1ccc(F)cc1  remaining binding (cell-free assay; competition with immobilised ligand; 1 µM): 85%
Cc1sc(C(=O)NC2COC2)cc1-n1cc(NC(=O)Nc2c(F)cccc2Cl)cn1  remaining activity (enzyme activity; inhibitor; 10 µM): 92.4%
CC(=O)Nc1c(C(C)=O)c(=O)n(C)c2nc(-c3ccc(Cl)cc3Cl)c(-c3ccc(Cl)cc3)cc12  remaining binding (cell-free assay; competition with immobilised ligand; 1 µM): 100%
COc1cc(-c2cc(-c3ccc(N4CCNCC4)cc3)cnc2C)cc(OC)c1OC  inhibition (enzyme activity; inhibitor; 0.1 µM): 3%
CN1CC(Oc2cnc(C#N)cc2-c2ccn3nc(NC(=O)C4CC4)cc3c2)C1  inhibition (enzyme activity; inhibitor; 1 µM): 3%
Cc1nc(Cc2cccc(C(F)(F)F)c2)sc1-c1ccc(C(N)=O)nc1  remaining binding (cell-free assay; competition with immobilised ligand; 1 µM): 100%
Cc1ccc(Nc2nccc(N(C)c3ccc4c(C)n(C)nc4c3)n2)cc1S(N)(=O)=O  inhibition (enzyme activity; inhibitor; 10 µM): 8%
Cn1cncc1C1=CN(c2ncnc3[nH]cnc23)CCS1  inhibition (enzyme activity; inhibitor; radiometric; 50 nM): 25.6%
CCN(CC)CCNC(=O)c1c(C)[nH]c(/C=C2\C(=O)Nc3ccc(Cl)cc32)c1C  remaining activity (enzyme activity; inhibitor; 0.5 µM): 82.9%
Cn1cnc(Br)c1C1=CN(c2ncnc3[nH]cnc23)CCS1  inhibition (enzyme activity; inhibitor; radiometric; 50 nM): 32.9%
Cc1cnc(NC2CCOCC2)nc1-n1cnc(C(=O)NC(CN)c2cc(F)cc(Cl)c2)c1 (stereo not shown)  remaining activity (enzyme activity; inhibitor; radiometric; 1 µM): 40%
C[C@@H]1CN(c2cc(-c3nn(C)c4ccc(OC5(C)CC5)cc34)ncn2)C[C@H](C)O1  remaining binding (cell-free assay; competition with immobilised ligand; 1 µM): 99%
Cc1cc(NC(=O)c2cccc3cc(-c4cccc5[nH]nc(N)c45)ccc23)ccc1F  activity vs control (enzyme activity; inhibitor; 0.1 µM): 111%
